Source: ChEMBL document CHEMBL3856239, “Synthesis and Antiobesity Properties of 6-(4-Chlorophenyl)-3-(4-((3,3-difluoro-1-hydroxycyclobutyl)methoxy)-3-methoxyphenyl)thieno[3,2-d]pyrimidin-4(3H)-one (BMS-814580): A Highly Efficacious Melanin Concentrating Hormone Receptor 1 (MCHR1) Inhibitor” (J Med Chem, 2016)
Converted amounts (≈) assume the structure as drawn.

Legend:
Rattus norvegicus [1] = assay: Antiobesity activity in DIO Sprague-Dawley rat model assessed as reduction in body weight at 3 mg/kg, po qd for 28 days relative to vehicle control; assay type: functional; parameters: scale not given: the % may be the effect or the level left
Procedure, shortened: (§1)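 Obese male SD rats on diet-induced obesity, 8/group, dosed orally once daily for 28 days with phosphate prodrug (0.03–3 mg/kg parent) in 14% propylene glycol/1% Tween/85% water; rimonabant 10 mg/kg control; pair-fed groups matched to 1 and 3 mg/kg intake; body weight and food measured daily, % change versus vehicle.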

[2] = Tmax in rat at 10 mg/kg, po; assay type: ADME, organism-based; settings: in vivo
Procedure, shortened: (§2)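 Full PK in rat, dog and cynomolgus monkey. Oral arm: phosphate prodrug at 10 mg/kg parent-equivalent in Methocel:Tween80:water (0.5:0.1:99.4). Intravenous arm: parent at 1 mg/kg in PEG400:DMAC:water (70:5:25). n = 3 per species; individual Tmax values reported for dog and monkey.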

[3] = Plasma concentration in DIO Sprague-Dawley rat assessed as parent compound level at 3 mg/kg, po for 28 days measured after 24 hrs
[4] = Oral bioavailability in rat at 10 mg/kg; assay type: ADME, organism-based; settings: in vivo; procedure, shortened: as §2
[5] = Protein binding in dog plasma assessed as unbound fraction; assay type: ADME, cell-free, Canis lupus familiaris
Procedure, shortened: (§3)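 Plasma protein binding reported as % free drug in rat, DIO rat, dog, cynomolgus monkey, rabbit and human plasma.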

[6] = AUC in cynomolgus monkey at 10 mg/kg, po; assay type: ADME, organism-based, Macaca fascicularis; settings: in vivo
Procedure, shortened: (§4)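 Rats, dogs and cynomolgus monkeys, n = 3: parent 1 mg/kg i.v. in PEG400:DMAC:water (70:5:25), or phosphate prodrug 10 mg/kg oral in Methocel:Tween80:water (0.5:0.1:99.4); plasma parent compound, Cmax, Tmax, AUC0-∞, half-life, clearance, Vss and bioavailability derived.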

Rattus norvegicus [7] = assay: Antiobesity activity in DIO Sprague-Dawley rat model assessed as reduction in body weight at 0.3 mg/kg, po qd for 28 days relative to vehicle control; assay type: functional; parameters: scale not given: the % may be the effect or the level left; procedure, shortened: as §1
Rattus norvegicus [8] = assay: Antiobesity activity in DIO Sprague-Dawley rat model assessed as reduction in caloric intake at 1 mg/kg, po qd for 28 days relative to vehicle control; assay type: functional; parameters: scale not given: the % may be the effect or the level left; procedure, shortened: as §1
[9] = Protein binding in cynomolgus monkey plasma assessed as unbound fraction; assay type: ADME, cell-free, Macaca fascicularis; procedure, shortened: as §3
[10] = Tmax in dog at 10 mg/kg, po; assay type: ADME, organism-based, Canis lupus familiaris; settings: in vivo; procedure, shortened: as §2
[11] = Cmax in dog at 10 mg/kg, po; assay type: ADME, organism-based, Canis lupus familiaris; parameters: dose 10 mg/kg, route oral; settings: in vivo; procedure, shortened: as §4
Rattus norvegicus [12] = assay: Antiobesity activity in DIO Sprague-Dawley rat model assessed as reduction in caloric intake at 0.03 mg/kg, po qd for 28 days relative to vehicle control; assay type: functional; parameters: scale not given: the % may be the effect or the level left; procedure, shortened: as §1
Rattus norvegicus [13] = assay: Antiobesity activity in DIO Sprague-Dawley rat model assessed as reduction in body weight at 0.03 mg/kg, po qd for 28 days relative to vehicle control; assay type: functional; parameters: scale not given: the % may be the effect or the level left; procedure, shortened: as §1
[14] = Plasma concentration in DIO Sprague-Dawley rat assessed as parent compound level at 3 mg/kg, po for 28 days measured after 2 hrs; assay type: ADME, organism-based
Procedure, shortened: (§5)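 Obese male DIO SD rats, 8/group, dosed orally once daily for 28 days with phosphate prodrug at 0.03–3 mg/kg. Vehicle 14% propylene glycol/1% Tween/85% water. Body weight and food intake recorded daily. Parent plasma levels at 2 and 24 h; prodrug detection limit <2 nM. Histopathology for biliary toxicity at study end.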

[15] = target: Melanin-concentrating hormone receptor 1 (Homo sapiens, UniProt Q99705); assay: Binding affinity to MCHR1 (unknown origin)
Chain of Melanin-concentrating hormone receptor 1 (Q99705 whole entry): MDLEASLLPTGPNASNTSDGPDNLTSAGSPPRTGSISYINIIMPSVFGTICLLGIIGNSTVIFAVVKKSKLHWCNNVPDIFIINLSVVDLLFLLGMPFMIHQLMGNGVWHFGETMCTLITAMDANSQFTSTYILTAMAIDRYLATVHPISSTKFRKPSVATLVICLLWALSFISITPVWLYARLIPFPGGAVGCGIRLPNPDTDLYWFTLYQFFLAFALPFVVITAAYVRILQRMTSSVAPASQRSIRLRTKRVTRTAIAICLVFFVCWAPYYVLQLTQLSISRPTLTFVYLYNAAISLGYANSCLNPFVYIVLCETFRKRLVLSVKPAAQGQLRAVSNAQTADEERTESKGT

[16] = Oral bioavailability in cynomolgus monkey at 10 mg/kg; assay type: ADME, organism-based, Macaca fascicularis; settings: in vivo; procedure, shortened: as §2
Rattus norvegicus [17] = assay: Antiobesity activity in DIO Sprague-Dawley rat model assessed as reduction in caloric intake at 3 mg/kg, po qd for 28 days relative to vehicle control; assay type: functional; parameters: scale not given: the % may be the effect or the level left; procedure, shortened: as §1
[18] = Tmax in cynomolgus monkey at 10 mg/kg, po; assay type: ADME, organism-based, Macaca fascicularis; settings: in vivo; procedure, shortened: as §2
[19] = Plasma concentration in DIO Sprague-Dawley rat assessed as parent compound level at 0.3 mg/kg, po for 28 days measured after 24 hrs; assay type: ADME, organism-based; procedure, shortened: as §5
Rattus norvegicus [20] = assay: Toxicity in rat assessed as hepatobiliary lesions up to 100 mg/kg administered for 30 days; assay type: organism-based; settings: in vivo, 720 h
Procedure, shortened: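 Rats dosed daily with the phosphate prodrug for 30 days at up to 100 mg/kg; hepatobiliary lesions examined.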

Rattus norvegicus [21] = assay: Antiobesity activity in DIO Sprague-Dawley rat model assessed as reduction in body weight at 0.1 mg/kg, po qd for 28 days relative to vehicle control; assay type: functional; parameters: scale not given: the % may be the effect or the level left; procedure, shortened: as §1
Rattus norvegicus [22] = assay: Antiobesity activity in DIO Sprague-Dawley rat model assessed as reduction in body weight at 1 mg/kg, po qd for 28 days relative to vehicle control; assay type: functional; parameters: scale not given: the % may be the effect or the level left; procedure, shortened: as §1
Rattus norvegicus [23] = assay: Antiobesity activity in once daily orally dosed DIO Sprague-Dawley rat model assessed as reduction in caloric measured after 28 days relative to vehicle control; assay type: functional, organism-based; procedure, shortened: as §1
Rattus norvegicus [24] = assay: Antiobesity activity in DIO Sprague-Dawley rat model assessed as reduction in caloric intake at 0.3 mg/kg, po qd for 28 days relative to vehicle control; assay type: functional; parameters: scale not given: the % may be the effect or the level left; procedure, shortened: as §1
[25] = Cmax in cynomolgus monkey at 10 mg/kg, po; assay type: ADME, organism-based, Macaca fascicularis; parameters: dose 10 mg/kg, route oral; settings: in vivo; procedure, shortened: as §4
[26] = Protein binding in rabbit plasma assessed as unbound fraction; assay type: ADME, cell-free, Oryctolagus cuniculus; procedure, shortened: as §3
[27] = AUC in rat at 10 mg/kg, po; assay type: ADME, organism-based; settings: in vivo; procedure, shortened: as §4
Rattus norvegicus [28] = assay: Antiobesity activity in DIO Sprague-Dawley rat model assessed as reduction in caloric intake at 0.1 mg/kg, po qd for 28 days relative to vehicle control; assay type: functional; parameters: scale not given: the % may be the effect or the level left; procedure, shortened: as §1
[29] = Plasma concentration in DIO Sprague-Dawley rat assessed as parent compound level at 0.3 mg/kg, po for 28 days measured after 2 hrs; assay type: ADME, organism-based; procedure, shortened: as §5
[30] = Cmax in rat at 10 mg/kg, po; assay type: ADME, organism-based; parameters: dose 10 mg/kg, route oral; settings: in vivo; procedure, shortened: as §4
[31] = Oral bioavailability in dog at 10 mg/kg; assay type: ADME, organism-based, Canis lupus familiaris; settings: in vivo; procedure, shortened: as §2
Rattus norvegicus [32] = assay: Toxicity in DIO Sprague-Dawley rat assessed as biliary lesion at 0.03 to 3 mg/kg, po administered once daily for 28 days by histophalogy analysis; assay type: organism-based; settings: in vivo, 672 h; procedure, shortened: as §5
[33] = AUC in dog at 10 mg/kg, po; assay type: ADME, organism-based, Canis lupus familiaris; settings: in vivo; procedure, shortened: as §4
[34] = Solubility of the compound in phosphate buffer at pH 6.4; assay type: physicochemical
Procedure, shortened: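 Solubility of parent compounds and prodrugs measured in 50 mM phosphate buffer, pH 6.4.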

[35] = Protein binding in DIO rat plasma assessed as unbound fraction; assay type: ADME, cell-free; procedure, shortened: as §3

Work on `COc1cc(-n2cnc3cc(-c4ccc(Cl)cc4)sc3c2=O)ccc1OCC1(OP(=O)(O)O)CC(F)(F)C1` yielded an Activity (Rattus norvegicus [1]) of 7.8%, a Tmax [2] of 6.7 h and a concentration at 24 h [3] of 14400 nM. For the same compound, the bioavailability [4] was 54%, the Fu [5] was 0.3% and the AUC [6] was 87 µM·h. It also gave an Activity (Rattus norvegicus [7]) of 5%, an Activity (Rattus norvegicus [8]) of 14.5% and a Fu [9] of 0.4%. The Tmax [10] was 9.3 h, the Cmax [11] was 1200 nM and the Activity (Rattus norvegicus [12]) was 6.5%. It also gave an Activity (Rattus norvegicus [13]) of 1.7%, a concentration at 2 h [14] of 13500 nM and a Ki [15] of 2920 nM. The bioavailability [16] was 46%, the Activity (Rattus norvegicus [17]) was 14.7% and the Tmax [18] was 10.7 h. The concentration at 24 h [19] was 1200 nM, the Activity (Rattus norvegicus [20]) was “Non-Toxic” and the Activity (Rattus norvegicus [21]) was 3.2%. For the same compound, the Activity (Rattus norvegicus [22]) was 6.6%, the inhibition (Rattus norvegicus [23]) was “Dose-dependent effect” and the Activity (Rattus norvegicus [24]) was 12.8%. It also gave a Cmax [25] of 1200 nM, a Fu [26] of 0.2% and an AUC [27] of 107 µM·h. It also gave an Activity (Rattus norvegicus [28]) of 10.5%, a concentration at 2 h [29] of 2000 nM and a Cmax [30] of 4000 nM. For the same compound, the bioavailability [31] was 33%, the Activity (Rattus norvegicus [32]) was “Non-Toxic” and the AUC [33] was 15.3 µM·h. It also gave a solubility [34] of 4 µg/mL (≈ 6.84 µM) and a Fu [35] of 0.1%.
